This note sets out measurements from ChEMBL document CHEMBL1157079, “Labdane diterpenes from the aerial parts of Curcuma comosa enhance fetal hemoglobin production in an erythroid cell line” (J Nat Prod, 2010).

The subject of series [1] is K562. The series can be described thus: Induction of fetal heamoglobin level in human K562 cells assessed as increase in enhanced GFP expression under the control of gamma-globin promoter at 5 uM after 5 days by flow cytometry. Type of series: functional. The procedure, abridged:
(§1)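 Stable reporter line K562::∆Gγ-Aγ EGFP, carrying the EGFP gene under a γ-globin promoter within the intact human β-globin locus. Compounds tested at 5-100 µM. Read-out is EGFP expression as fold change relative to untreated, with % cell viability measured alongside. Hemin 50 µM and cisplatin 10 µM serve as reference inducers, with a DMSO vehicle control. Values are mean ± SD of three independent experiments.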
On the technique in general: Flow cytometry measures light scatter and fluorescence of single cells or particles in a stream.

The subject of series [2] is K562. Briefly: Induction of fetal heamoglobin level in human K562 cells assessed as increase in enhanced-GFP expression under the control of gamma-globin promoter at 5 to 100 uM after 5 days by flow cytometry. Type of series: functional, cell-based. An outline of the steps: as §1
Series [3] is described as follows: Cytotoxicity against human K562 cells assessed as cell viability at 5 uM. Type of series: cell-based. The note with it: read-out: Activity. The procedure, abridged:
as §1

The test system of series [4] is K562. Briefly: Induction of fetal heamoglobin level in human K562 cells assessed as increase in enhanced-GFP expression under the control of gamma-globin promoter at 20 uM after 5 days by flow cytometry. Type of series: functional. An outline of the steps:
as §1

The subject of series [5] is K562. Briefly: Induction of fetal heamoglobin level in human K562 cells assessed as increase in enhanced GFP expression under the control of gamma-globin promoter after 5 days by flow cytometry. Type of series: functional, cell-based. The procedure, abridged: as §1
Series [6] is described as follows: Cytotoxicity against human K562 cells assessed as cell viability at 20 uM. Type of series: cell-based. The note with it: read-out: Activity. An outline of the steps:
as §1

A short description of series [7]: Cytotoxicity against human K562 cells assessed as cell viability at 30 uM. Type of series: cell-based. The note with it: read-out: Activity. The procedure, abridged: as §1
Series [8] relates to K562. Briefly: Induction of fetal heamoglobin level in human K562 cells assessed as increase in enhanced-GFP expression under the control of gamma-globin promoter at 30 uM after 5 days by flow cytometry. Type of series: functional. The procedure, abridged:
as §1

Calls of active or inactive are those of the source. The calls are words filed in the database; no cut-off is given here.

With `C=C1CC[C@H]2C(C)(C)CCC[C@]2(C)[C@H]1/C=C/c1ccoc1` [CORONARIN E], the “fold change (FC)” value in the series on K562 [1] worked out at 0.7. In addition, the result with K562 [2] was inactive. Also, the viability at 5 µM in series [3] came to 87.2%.

Turning to `C=C1CC[C@H]2C(C)(C)CCC[C@]2(C)[C@H]1/C=C/C1=CCOC1=O` [VILLOSIN], the “fold change (FC)” value in the series with K562 [1] is given as 1. Moreover, the outcome in the series with K562 [2] was inactive. Further, the viability at 5 µM in series [3] was determined as 88.9%.

Regarding `C=C1CC[C@H]2C(C)(C)C(=O)CC[C@]2(C)[C@H]1/C=C/C1=CCOC1=O` [CURCUCOMOSIN A], in the series on K562 [1], the “fold change (FC)” value came to 1. Moreover, the outcome in the series on K562 [2] was inactive. The viability at 5 µM in series [3] is 85.8%.

Consider `C=C1CC[C@H]2C(C)(C)CCC[C@]2(C)[C@H]1C/C=C1/C(=O)OC[C@@H]1O` [ISOCORONARIN D], for which, in the series on K562 [4], the “fold change (FC)” value is recorded as 1.6. Also, the Activity entry in the series on K562 [5] was “Dose-dependent effect”. Besides, in series [6], the viability at 20 µM was 80.7%.

Consider `C=C1CC[C@H]2C(C)(C)CCC[C@]2(C)[C@H]1C[C@@H](O)C1=CCOC1=O` [CURCUCOMOSIN C], for which the viability at 30 µM in series [7] was found to be 75.8%. Moreover, in the series with K562 [8], the “fold change (FC)” value is reported as 1.2.

Turning to `C=C1CC[C@H]2C(C)(C)[C@@H](O)CC[C@]2(C)[C@H]1/C=C/C1=CCOC1=O` [CURCUCOMOSIN B], the “fold change (FC)” value in the series with K562 [1] worked out at 1. The outcome in the series on K562 [2] was inactive. Also, in series [3], the viability at 5 µM worked out at 87.7%.

Consider `C=C1CC[C@H]2C(C)(C)CCC[C@]2(C)[C@H]1/C=C/C1=C(O)COC1=O` [ZERUMIN], for which the “fold change (FC)” value with K562 [1] is reported as 1. Besides, the outcome with K562 [2] was inactive. In addition, the viability at 5 µM in series [3] turned out to be 87.5%.
